Reference: ChEMBL document CHEMBL3112482, “Nonclassical antifolates, part 5. Benzodiazepine analogs as a new class of DHFR inhibitors: synthesis, antitumor testing and molecular modeling study” (Eur J Med Chem, 2014)

Tests used:
SW-620 = assay: Growth inhibition of human SW620 cells at 10 uM after 48 hrs; assay type: functional; conditions: SW-620, 48 h, read-out: GI
Procedure, shortened: (§1)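 NCI 60-cell-line disease-oriented human tumor panel, single-dose primary screen at 10 µM. Data given as mean-graph percent growth of treated cells, reported as percent growth inhibition (GI %).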

HCT-15 = assay: Growth inhibition of human HCT15 cells at 10 uM after 48 hrs; assay type: functional; conditions: HCT-15, 48 h, read-out: GI
Procedure, shortened: (§2)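 Single-dose primary screen in the NCI 60 human tumour cell line panel, run at the NCI facility. The panel covers nine subpanels: leukaemia, non-small cell lung, colon, CNS, melanoma, ovarian, renal, prostate and breast. Read-out was percent growth of treated cells, shown as a mean graph and reported as percent growth inhibition.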

HL-60(TB) = assay: Growth inhibition of human HL-60(TB) cells at 10 uM after 48 hrs; assay type: functional; conditions: HL-60, 48 h, read-out: GI
Procedure, shortened: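 NCI 60-cell-line human tumour panel covering nine subpanels (leukaemia, non-small cell lung, colon, CNS, melanoma, ovarian, renal, prostate, breast), run at the NCI facility. Primary screen tested a single dose of each compound. Read-out was percent growth of treated cells versus untreated cells, reported from the mean graph as percentage growth inhibition.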

Dihydrofolate reductase = molecular target: T1, Dihydrofolate reductase (Bos taurus, UniProt P00376); assay: Inhibition of bovine liver DHFR measured for every 1 min of 10 mins
T1 sequence (P00376 whole entry): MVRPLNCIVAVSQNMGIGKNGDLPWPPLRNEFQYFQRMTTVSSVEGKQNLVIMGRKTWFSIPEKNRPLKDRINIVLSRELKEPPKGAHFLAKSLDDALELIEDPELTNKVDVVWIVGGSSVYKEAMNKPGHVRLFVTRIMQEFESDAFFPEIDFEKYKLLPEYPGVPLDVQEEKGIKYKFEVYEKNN

Cancer cell lines [1] = assay: Ratio of 5-FU LC50 to compound LC50 for human breast cancer cells; assay type: functional
Procedure, shortened: (§3)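 Compounds passing the NCI single-dose primary screen were retested across the 60 human tumour cell lines (nine subpanels) over a 5-log dose range. GI50, TGI and LC50 were recorded for each cell line, with 5-fluorouracil run as the reference drug. Subpanel values for compound and 5-FU were then compared.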

Cancer cell lines [2] = assay: Ratio of 5-FU LC50 to compound LC50 for human CNS cancer cells; assay type: functional; procedure, shortened: as §3
Cancer cell lines [3] = assay: Ratio of 5-FU LC50 to compound LC50 for human colon cancer cells; assay type: functional; procedure, shortened: as §3
Cancer cell lines [4] = assay: Ratio of 5-FU LC50 to compound LC50 for human non-small cell lung cancer cells; assay type: functional; procedure, shortened: as §3
Cancer cell lines [5] = assay: Ratio of 5-FU TGI to compound TGI for human ovarian cancer cells; assay type: functional
Cancer cell lines [6] = assay: Ratio of 5-FU TGI to compound TGI for human colon cancer cells; assay type: functional
Cancer cell lines [7] = assay: Ratio of 5-FU TGI to compound TGI for human CNS cancer cells; assay type: functional
Melanoma cell [8] = assay: Ratio of 5-FU TGI to compound TGI for human melanoma cells; assay type: functional
Cancer cell lines [9] = assay: Ratio of 5-FU TGI to compound TGI for human non-small cell lung cancer cells; assay type: functional
Leukemia cell [10] = assay: Ratio of 5-FU TGI to compound TGI for human leukemia cells; assay type: functional
Cancer cell lines [11] = assay: Ratio of 5-FU GI50 to compound GI50 for human ovarian cancer cells; assay type: functional; procedure, shortened: as §3
Cancer cell lines [12] = assay: Ratio of 5-FU GI50 to compound GI50 for human renal cancer cells; assay type: functional; procedure, shortened: as §3
Melanoma cell [13] = assay: Ratio of 5-FU GI50 to compound GI50 for human melanoma cells; assay type: functional; procedure, shortened: as §3
Cancer cell lines [14] = assay: Ratio of 5-FU GI50 to compound GI50 for human colon cancer cells; assay type: functional; procedure, shortened: as §3
Cancer cell lines [15] = assay: Ratio of 5-FU GI50 to compound GI50 for human non-small cell lung cancer cells; assay type: functional; procedure, shortened: as §3
Leukemia cell [16] = assay: Ratio of 5-FU GI50 to compound GI50 for human leukemia cells; assay type: functional; procedure, shortened: as §3
[17] = Cytotoxicity against human prostate cancer cells at 10 uM after 48 hrs; assay type: functional; conditions: Cancer cell lines
[18] = Cytotoxicity against human colon cancer cells at 10 uM after 48 hrs; assay type: functional; conditions: Cancer cell lines; for CC50: read-out: LC50 (the source's name); procedure, shortened: as §2
[19] = Cytotoxicity against human leukemia cells at 10 uM after 48 hrs; assay type: functional; conditions: Leukemia cell
[20] = Cytotoxicity against human non-small cell lung cancer cells at 10 uM after 48 hrs; assay type: functional; conditions: Cancer cell lines; for CC50: read-out: LC50 (the source's name); procedure, shortened: as §2
[21] = Growth inhibition of human UACC257 cells at 10 uM after 48 hrs; assay type: functional; conditions: UACC-257, 48 h, read-out: GI; procedure, shortened: as §1
SK-MEL-2 = assay: Growth inhibition of human SK-MEL-2 cells at 10 uM after 48 hrs; assay type: functional; conditions: SK-MEL-2, 48 h, read-out: GI; procedure, shortened: as §1
HOP-62 = assay: Growth inhibition of human HOP62 cells at 10 uM after 48 hrs; assay type: functional; conditions: HOP-62, 48 h, read-out: GI; procedure, shortened: as §2
A498 = assay: Growth inhibition of human A498 cells at 10 uM after 48 hrs; assay type: functional; conditions: A498, 48 h, read-out: GI; procedure, shortened: as §2
U-251 = assay: Growth inhibition of human U251 cells at 10 uM after 48 hrs; assay type: functional; conditions: U-251, 48 h, read-out: GI; procedure, shortened: as §1
KM12 = assay: Growth inhibition of human KM12 cells at 10 uM after 48 hrs; assay type: functional; conditions: KM12, 48 h, read-out: GI; procedure, shortened: as §2
[22] = Growth inhibition of human HCC2998 cells at 10 uM after 48 hrs; assay type: functional; conditions: HCC 2998, 48 h, read-out: GI; procedure, shortened: as §2
NCI-H522 = assay: Growth inhibition of human NCI-H522 cells at 10 uM after 48 hrs; assay type: functional; conditions: NCI-H522, 48 h, read-out: GI; procedure, shortened: as §2
IGROV-1 = assay: Growth inhibition of human IGROV1 cells at 10 uM after 48 hrs; assay type: functional; conditions: IGROV-1, 48 h, read-out: GI; procedure, shortened: as §2
UACC-62 = assay: Growth inhibition of human UACC62 cells at 10 uM after 48 hrs; assay type: functional; conditions: UACC-62, 48 h, read-out: GI; procedure, shortened: as §1

Structure (SMILES) | IC50 (Dihydrofolate reductase) [µM] | RatioLC50 (Cancer cell lines [1]) | RatioLC50 (Cancer cell lines [2]) | RatioLC50 (Cancer cell lines [3]) | RatioLC50 (Cancer cell lines [4]) | Ratio (Cancer cell lines [5]) | Ratio (Cancer cell lines [6]) | Ratio (Cancer cell lines [7]) | Ratio (Melanoma cell [8]) | Ratio (Cancer cell lines [9]) | Ratio (Leukemia cell [10]) | RatioGI50 (Cancer cell lines [11]) | RatioGI50 (Cancer cell lines [12]) | RatioGI50 (Melanoma cell [13]) | RatioGI50 (Cancer cell lines [14]) | RatioGI50 (Cancer cell lines [15]) | RatioGI50 (Leukemia cell [16]) | GI50 [17] [µM] | LC50 [17] [µM] | TGI [17] [µM] | further results
COc1cc(/C=C2\CCCC3=C(c4cc(OC)c(OC)c(OC)c4)Nc4ccccc4N=C32)cc(OC)c1OC | 0.09 | 11 | 11 | 11 | 11 | 11 | 11 | 11 | 11 | 11 | 11 | 11 | 11 | 11 | 11 | 11 | 11 | 2.3 | > 100 | 53.4 | inhibition of growth at 10 µM (SW-620): 94.3%; inhibition of growth at 10 µM (HCT-15): 93.9%; inhibition of growth at 10 µM (HL-60(TB)): 98.5%; GI50 [18]: 1.6 µM; TGI [18]: 5.2 µM; CC50 [18]: 36.4 µM; GI50 [19]: 1.4 µM; LC50 [19]: > 100 µM; TGI [19]: 5 µM; GI50 [20]: 2.8 µM; TGI [20]: 28 µM; CC50 [20]: 73.6 µM; inhibition of growth at 10 µM [21]: 83.8%; inhibition of growth at 10 µM (SK-MEL-2): 82.1%
COc1cc(/C=C2\CCCc3c2nc(N)nc3-c2cc(OC)c(OC)c(OC)c2)cc(OC)c1OC | 21 | 15 | 15 | 15 | 15 | 15 | 15 | 15 | 15 | 15 | 15 | 15 | 15 | 15 | 15 | 15 | 15 | 2.7 | > 100 | > 100 | inhibition of growth at 10 µM (HOP-62): 82.2%; GI50 [18]: 1.1 µM; TGI [18]: 2.6 µM; CC50 [18]: 68.3 µM; GI50 [19]: 1.3 µM; LC50 [19]: > 100 µM; TGI [19]: 36.5 µM; GI50 [20]: 1.7 µM; TGI [20]: 42.5 µM; CC50 [20]: > 100 µM; inhibition of growth at 10 µM (A498): 99.5%
COc1cc(/C=C2\CCCc3c2nc(C)nc3-c2cc(OC)c(OC)c(OC)c2)cc(OC)c1OC | 0.5 | 15 | 15 | 15 | 15 | 15 | 15 | 15 | 15 | 15 | 15 | 15 | 15 | 15 | 15 | 15 | 15 | 1.8 | > 100 | > 100 | inhibition of growth at 10 µM (U-251): 90.2%; inhibition of growth at 10 µM (KM12): 97.1%; inhibition of growth at 10 µM (HCT-15): 95.8%; inhibition of growth at 10 µM [22]: 88.1%; inhibition of growth at 10 µM (NCI-H522): 48.2%; inhibition of growth at 10 µM (HOP-62): 78%; GI50 [18]: 0.9 µM; TGI [18]: 67.3 µM; CC50 [18]: 76.2 µM; GI50 [19]: 1.1 µM; LC50 [19]: > 100 µM; TGI [19]: 62.5 µM; GI50 [20]: 2.7 µM; TGI [20]: > 100 µM; CC50 [20]: > 100 µM; inhibition of growth at 10 µM (A498): 83.7%; inhibition of growth at 10 µM (IGROV-1): 69.3%; inhibition of growth at 10 µM (UACC-62): 91%; inhibition of growth at 10 µM [21]: 56.2%; inhibition of growth at 10 µM (SK-MEL-2): 73.4%
